Laboratory results as given in PMC8741576 (Molecular Diversity, 2022).
Like-named read-outs stand apart in the source and are kept apart here.

Assays:
human coronavirus OC43 = experiment: Antiviral assay, virus-induced cytopathic effect, MTS, HEL cells; format: cell-based; details: HEL cell culture
in vitro [1] = details: human
[2] = system: LN-229 glioblastoma cells; experiment: Antiproliferative screening, MTS cell viability assay; format: cell-based; details: Homo sapiens, LN-229, 72 h, read-out: IC50 LN-229
[3] = system: Capan-1 pancreatic adenocarcinoma cells; experiment: as above; format: cell-based; details: Homo sapiens, CAPAN-1, 72 h, read-out: IC50 Capan-1
[4] = system: HCT-116 colorectal carcinoma cells; experiment: as above; format: cell-based; details: Homo sapiens, HCT-116, 72 h, read-out: IC50 HCT-116
[5] = system: NCI-H460 lung carcinoma cells; experiment: as above; format: cell-based; details: Homo sapiens, NCI-H460, 72 h, read-out: IC50 NCI-H460
[6] = system: DND-41 acute lymphoblastic leukemia cells; experiment: Antiproliferative screening, IncuCyte cell growth; format: cell-based; details: Homo sapiens, DND41, 72 h, read-out: IC50 DND-41
[7] = system: HL-60 acute myeloid leukemia cells; experiment: Antiproliferative screening, IncuCyte cell growth; format: cell-based; details: Homo sapiens, HL-60, 72 h, read-out: IC50 HL-60
[8] = system: K-562 chronic myeloid leukemia cells; experiment: Antiproliferative screening, IncuCyte cell growth; format: cell-based; details: Homo sapiens, K562, 72 h, read-out: IC50 K-562
[9] = system: Z-138 non-Hodgkin lymphoma cells; experiment: Antiproliferative screening, IncuCyte cell growth; format: cell-based; details: Homo sapiens, Z-138, 72 h, read-out: IC50 Z-138
[10] = system: human solid tumor and leukemia cell lines; format: cell-based; details: read-out: Antiproliferative IC50 across cancer cell lines
[11] = system: HEL 299 normal human lung fibroblasts; experiment: Antiproliferative screening on noncancerous cells; details: Homo sapiens, HEL 299, read-out: IC50 HEL 299
[12] = Cytotoxicity in MT-4 cell culture; format: cell-based; details: human, MT-4 cells
HIV-1 NL4.3 = experiment: Antiretroviral assay in MT-4 cells, cytopathic effect; format: cell-based
Procedure, shortened: (§1)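 MT-4 cells (1 × 10^6 cells/mL) were pre-incubated with test compound for 30 min at 37 °C. HIV-1 NL4.3 or HIV-2 ROD was then added according to the CCID50 of the viral stock. Cytopathic effect was scored microscopically 5 days post-infection. […] SI was taken as the CC50/EC50 ratio.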

HIV-2 ROD = experiment: as above; format: cell-based
Procedure, shortened: as §1

in vitro [13] = details: human; remark: listed apart in the source
MT-4 cells = experiment: Cytotoxicity in MT-4 cell culture; format: cell-based; details: read-out: Cytotoxicity (CC50); MT-4 cell culture
[14] = system: C. violaceum ATCC31532 QS-reporter strain; experiment: Anti-QS screening, violacein production; format: cell-based; details: Chromobacterium violaceum, ATCC31532, read-out: Anti-QS IC50

Compound	SI, selectivity index (CC50 to EC50 ratio) OC43 (human coronavirus OC43)	SI, selectivity index (CC50 to EC50 ratio) 229E (human coronavirus 229E; HEL cell culture)	CC50 (in vitro [1]) [µM]	IC50 [2] [µM]	IC50 [3] [µM]	IC50 [4] [µM]	IC50 [5] [µM]	IC50 [6] [µM]	IC50 [7] [µM]	IC50 [8] [µM]	IC50 [9] [µM]	IC50 [11] [µM]	CC50 at 5 days [12] [µM]	SI, selectivity index (CC50 to EC50 ratio) HIV-1 NL4.3 (HIV-1 NL4.3; MT-4 cell culture)	also measured
CCC(CC)COC(=O)[C@H](C)N[P@](=O)(OC[C@H]1O[C@@](C#N)(c2ccc3c(N)ncnn23)[C@H](O)[C@@H]1O)Oc1ccccc1 [Remdesivir, remdesivir, reference compound]	> 250	> 160	> 10												
Nc1cc(Cl)ccc1C(=O)NCCCCNc1ccnc2cc(Cl)ccc12 [Compound 12, 2-Amino-4-chloro-N-{4-[(7-chloroquinolin-4-yl)amino]butyl}benzamide]	> 10.4	4.6	8.3 ± 0.78	2.8 ± 1.2	6.3 ± 2.8	8.9 ± 3	7.3 ± 1.5	9.2 ± 2.2	9.8 ± 3.5	8.4 ± 3.2	7.2 ± 2.6	7.4 ± 1.2			IC50 [10]: 2 to 10 µM
CCN(CC)CCCC(C)Nc1ccnc2cc(Cl)ccc12 (stereo not drawn) [CQ, chloroquine, reference compound]	31.4		40.8 ± 2.2	8.9 ± 2.3	46.1 ± 1.3	65.5 ± 7.3	> 100	59.5 ± 3.5	> 100	50.6 ± 2.9	47.4 ± 5.3	84.7 ± 15.3	> 100	> 3.2	SI, selectivity index (CC50 to EC50 ratio) HIV-2 ROD (HIV-2 ROD; MT-4 cell culture): > 26.3; SI, selectivity index (CC50 to EC50 ratio) 229E (human coronavirus 229E): 29.1; selectivity ratio (in vitro [13]): ~30
CC(Cn1cnc2c(N)ncnc21)OCP(=O)(O)O (stereo not drawn) [PMPA, 2-phosphonomethoxypropyl adenine]															CC50 (MT-4 cells): > 100 µM; EC50 (HIV-1 NL4.3; read-out: Antiviral activity (EC50) HIV-1 NL4.3, MT-4 cell culture, 5 days post-infection): 1.6 µM; EC50 (HIV-2 ROD; read-out: Antiviral activity (EC50) HIV-2 ROD, MT-4 cell culture, 5 days post-infection): 0.6 µM
COc1cc(NC(C)CCCNC(=O)c2ccccc2N)c2ncccc2c1 (stereo not drawn) [Compound 14, 2-Amino-N-{4-[(6-methoxyquinolin-8-yl)amino]pentyl}benzamide]				> 100	> 100	> 100	76.7 ± 25	> 100	> 100	> 100	> 100	> 100	78.2 ± 9.3	8.4	
COc1cc(NC(C)CCCNC(=O)c2cc(Br)ccc2N)c2ncccc2c1 (stereo not drawn) [Compound 16, 2-Amino-5-bromo-N-{4-[(6-methoxyquinolin-8-yl)amino]pentyl}benzamide]				> 100	> 100	> 100	> 100	> 100	> 100	> 100	> 100	> 100	56.4 ± 1.6	4.0	
Nc1ccc(Br)cc1C(=O)NCCCCNc1ccnc2cc(Cl)ccc12 [Compound 13, 2-Amino-5-bromo-N-{4-[(7-chloroquinolin-4-yl)amino]butyl}benzamide]	5.0	5.4	7.5 ± 1.3	3.1 ± 0.8	5.4 ± 1.8	7 ± 0.3	5.3 ± 0.4	7.8 ± 4.1	10.3 ± 3.2	7.7 ± 1.1	6 ± 2.6	7.8 ± 1.8			IC50 [14]: 3.7 µM; IC50 [10]: 2 to 10 µM
COc1cc(NC(C)CCCN)c2ncccc2c1 (stereo not drawn) [PQ, primaquine, reference compound]			> 100	45.4 ± 1.2	45.6 ± 3.5	53.9 ± 4.2	> 100	50.2 ± 16.7	28.4 ± 1.6	40.5 ± 6	11.4 ± 1.1	> 100	17.9 ± 8		Anti-HIV / antiretroviral activity in words (HIV-1 NL4.3; MT-4 cells): no anti-HIV activity; Anti-HIV / antiretroviral activity in words (HIV-2 ROD; MT-4 cells): no anti-HIV activity
